{"data": "Results from different studies", "note": "Compare with care: the assays were run in different laboratories."}
{"SMILES": "CCCc1cc(C(=O)OC)c(NC(=O)C2CCN(C(C)=O)CC2)s1", "system": "PBS", "solubility": "> 20 µM"}
{"SMILES": "Cn1cnc2ccc(Nc3c(F)ccc(NS(=O)(=O)N4CC(F)C4)c3Cl)c(Cl)c2c1=O", "system": "aqueous buffer", "conditions": "pH 2.05", "solubility": "2 µg/mL"}
{"SMILES": "Cc1ccc(Cn2cc(C(=O)NN)c(=O)c3cc(Oc4ccccc4)ccc32)cc1", "test": "shake flask", "system": "PBS", "conditions": "24 h, pH 6.5, 25 °C", "solubility": "< 5 µM"}
{"SMILES": "O=[N+]([O-])c1ccc(/C=N/c2c(-c3ccccc3)nc3ccc(Cl)cn23)cc1", "system": "aqueous buffer", "conditions": "pH 7", "solubility": "25 µg/mL"}
{"SMILES": "Cc1c(C(=O)O)ccc2c3n(nc12)[C@@H]1[C@H](C3)N(CC2CC2)[C@@]2(C(=O)Nc3cc(Cl)ccc32)[C@H]1c1cccc(Cl)c1F", "system": "FaSSIF", "solubility": "50 µg/mL"}
{"SMILES": "O=[N+]([O-])c1cccc(/C=N/c2c(-c3ccccc3)nc3ccc(Cl)cn23)c1", "system": "aqueous buffer", "conditions": "pH 7", "solubility": "25 µg/mL"}
{"SMILES": "O=C(C=Cc1ccccc1)Nc1cc(-c2ccnc(N3CCC(O)CC3)c2)ccn1", "system": "water", "conditions": "pH 7.4", "solubility": "~115 µg/mL"}
{"SMILES": "Cc1cc(C)c2nc(-c3ccncc3)cc(C(=O)NCCCn3ccnc3)c2c1", "system": "PBS", "solubility": "> 20 µM"}
{"SMILES": "Cn1cncc1[C@@](N)(c1ccc(Cl)cc1)c1ccc2c(c1)c(-c1cccc(Cl)c1)cc(=O)n2C", "system": "simulated gastric fluid", "conditions": "pH 1.02, 25 °C, acidic", "solubility": "> 3750 µg/mL"}
{"SMILES": "CC(=Nc1ccc(N=Cc2ccc3[nH]cnc3c2)cc1)N(C)C", "test": "shake flask", "system": "PBS", "conditions": "24 h, pH 7.4, 25 °C", "solubility": "~20 µg/mL"}
{"SMILES": "Cc1noc(C)c1CC(=O)N1CCOc2c(cc(-c3cccc(Cl)c3)cc2OCC2CCCN(C)C2)C1 (stereo not drawn)", "system": "water", "solubility": "75 µM"}
{"SMILES": "N=C(N)NCCC[C@H](NC(=O)[C@@H](NC(=O)[C@H](Cc1cscn1)NC(=O)CCc1ccccc1)C1CCCCC1)C(=O)c1nc2ccccc2s1", "system": "PBS", "conditions": "90 min, pH 7.4", "solubility": "> 10 µM"}
